Tests used:
[1] = molecular target: T1, 5-hydroxytryptamine receptor 2A (Homo sapiens, UniProt P28223); test: Displacement of [125I]DOI from human recombinant 5HT2A receptor expressed in HEK293E cells; type: cell-based
Summary of the method: (§1)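 Radioligand binding with [125I]DOI at the human 5-HT2C or 5-HT2A receptor. Ki is the mean of ≥2 independent 12-point dose-response curves (n ≥4 where SD is given).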

[2] = molecular target: T2, 5-hydroxytryptamine receptor 2B (Homo sapiens, UniProt P41595); test: Displacement of [3H]LSD from human recombinant 5HT2B receptor expressed in HEK293E cells
[3] = molecular target: T3, 5-hydroxytryptamine receptor 2C (Homo sapiens, UniProt P28335); test: Displacement of [125I]DOI from human recombinant 5HT2C receptor expressed in HEK293E cells; type: cell-based; summary of the method: as §1
T3 sequence (P28335 whole entry): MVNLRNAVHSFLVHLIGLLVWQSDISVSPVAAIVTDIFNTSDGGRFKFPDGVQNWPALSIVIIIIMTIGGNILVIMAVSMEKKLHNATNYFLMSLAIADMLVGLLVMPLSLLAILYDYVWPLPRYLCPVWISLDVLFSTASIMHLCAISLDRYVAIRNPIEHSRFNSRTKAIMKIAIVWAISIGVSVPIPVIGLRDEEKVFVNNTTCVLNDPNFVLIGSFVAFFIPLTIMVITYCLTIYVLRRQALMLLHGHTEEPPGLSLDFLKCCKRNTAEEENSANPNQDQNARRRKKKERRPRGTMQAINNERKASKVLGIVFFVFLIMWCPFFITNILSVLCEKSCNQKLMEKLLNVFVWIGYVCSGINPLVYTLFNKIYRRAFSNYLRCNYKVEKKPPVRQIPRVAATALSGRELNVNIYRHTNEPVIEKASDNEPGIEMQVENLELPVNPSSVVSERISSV

[4] = molecular target: T2, 5-hydroxytryptamine receptor 2B; test: Agonist activity at human recombinant 5HT2B receptor expressed in HEK293E cells by FLIPR assay; type: functional, cell-based
Summary of the method: (§2)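 Calcium mobilization measured by FLIPR in HEK293E cells expressing human 5-HT2A, 5-HT2B or 5-HT2C receptor. Values are means of ≥2 independent 12-point dose-response curves (n ≥4 where SD is given). mCPP is the positive control.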

[5] = molecular target: T3, 5-hydroxytryptamine receptor 2C; test: Agonist activity at human recombinant 5HT2C receptor expressed in HEK293E cells by FLIPR assay; type: functional, cell-based; summary of the method: as §2
[6] = molecular target: T1, 5-hydroxytryptamine receptor 2A; test: Intrinsic activity at human recombinant 5HT2A receptor expressed in HEK293E cells by FLIPR assay at 3 uM relative to control; type: cell-based
Summary of the method: (§3)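 FLIPR calcium mobilization in HEK293E cells expressing the human receptor. Intrinsic activity is expressed relative to activation by 3 µM serotonin, defined as 1.0. Values are means of ≥2 independent 12-point dose-response curves.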

[7] = molecular target: T4, 5-hydroxytryptamine receptor 2C (Homo sapiens) (UniProt P28335); test: Intrinsic activity at human recombinant 5HT2C receptor at 3 uM expressed in HEK293E cells by FLIPR assay relative to control; type: cell-based; summary of the method: as §3
T4 sequence (whole entry): T3 sequence (P28335 whole entry)

[8] = molecular target: T1, 5-hydroxytryptamine receptor 2A; test: Agonist activity at human recombinant 5HT2A receptor expressed in HEK293E cells by FLIPR assay; type: functional, cell-based; summary of the method: as §2
[9] = molecular target: 5-hydroxytryptamine receptor 2B (Rattus norvegicus) (UniProt P30994); test: Intrinsic activity at 5HT2B receptor in rat fundus at 10 uM relative to control
[10] = molecular target: T2, 5-hydroxytryptamine receptor 2B; test: Intrinsic activity at human recombinant 5HT2B receptor expressed in HEK293E cells by FLIPR assay at 3 uM relative to control; type: cell-based; summary of the method: as §3
Rattus norvegicus [11] = species on record: Rattus norvegicus; test: Antiobesity activity in Sprague-Dawley rat assessed as reduction of food intake after 20 hrs; type: functional, organism-based
Rattus norvegicus [12] = test: Antiobesity activity in Sprague-Dawley rat assessed as reduction of body weight at 30 mg/kg, po after 4 days; type: functional; design: scale not given: the % may be the effect or the level left
Summary of the method: (§4)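 Male Sprague–Dawley rats, about 240 g (n = 8), were dosed orally once daily for 4 days with compound or vehicle (14% propylene glycol, 1% tween, 85% water, v/v/v). Body weight, food and water intake were measured daily and compared with vehicle.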

Rattus norvegicus [13] = test: Antiobesity activity in Sprague-Dawley rat assessed as reduction of food intake at 10 mg/kg, po after 20 hrs; type: functional; design: scale not given: the % may be the effect or the level left
[14] = AUC in Sprague-Dawley rat at 10 mg/kg, po after 8 hrs; type: ADME, organism-based; design: time < 8 hr, dose 10 mg/kg, route oral; details: plasma
Summary of the method: (§5)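 Male Sprague–Dawley rats given a single oral dose, 2 animals per value. AUC is taken over 0–8 h. Plasma and total brain levels are measured at 8 h post dose.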

Rattus norvegicus [15] = test: Antiobesity activity in Sprague-Dawley rat assessed as reduction of food intake at 30 mg/kg, po after 20 hrs; type: functional; design: scale not given: the % may be the effect or the level left
Summary of the method: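 Male Sprague–Dawley rats (n = 6) are dosed orally 60 min before dark-cycle onset. Vehicle is 14% propylene glycol, 1% tween, 85% water (v/v/v). Food pellet consumption over 20 h is compared with vehicle-treated animals as percent reduction. Water intake and locomotor activity are recorded at the same time.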

Brain = test: Drug level in Sprague-Dawley rat brain at 10 mg/kg, po after 8 hrs; type: ADME, organism-based; design: dose 10 mg/kg, route oral; details: in vivo; summary of the method: as §5
Rattus norvegicus [16] = test: Antiobesity activity in Sprague-Dawley rat assessed as reduction of caloric intake at 30 mg/kg, po after 4 days; type: functional; design: scale not given: the % may be the effect or the level left; summary of the method: as §4
[17] = Plasma concentration in Sprague-Dawley rat at 10 mg/kg, po after 8 hrs; type: ADME, organism-based; design: dose 10 mg/kg, route oral; summary of the method: as §5
[18] = Tmax in Sprague-Dawley rat at 10 mg/kg, po; type: ADME, organism-based; design: dose 10 mg/kg, route oral; details: in vivo
Summary of the method: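 Male Sprague–Dawley rats were dosed po only at 1 or 10 mpk. Values are means of 2 animals. AUC was collected over 4 h. Plasma and total brain levels were taken at 4 h post dose.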

T2 sequence (P41595 whole entry): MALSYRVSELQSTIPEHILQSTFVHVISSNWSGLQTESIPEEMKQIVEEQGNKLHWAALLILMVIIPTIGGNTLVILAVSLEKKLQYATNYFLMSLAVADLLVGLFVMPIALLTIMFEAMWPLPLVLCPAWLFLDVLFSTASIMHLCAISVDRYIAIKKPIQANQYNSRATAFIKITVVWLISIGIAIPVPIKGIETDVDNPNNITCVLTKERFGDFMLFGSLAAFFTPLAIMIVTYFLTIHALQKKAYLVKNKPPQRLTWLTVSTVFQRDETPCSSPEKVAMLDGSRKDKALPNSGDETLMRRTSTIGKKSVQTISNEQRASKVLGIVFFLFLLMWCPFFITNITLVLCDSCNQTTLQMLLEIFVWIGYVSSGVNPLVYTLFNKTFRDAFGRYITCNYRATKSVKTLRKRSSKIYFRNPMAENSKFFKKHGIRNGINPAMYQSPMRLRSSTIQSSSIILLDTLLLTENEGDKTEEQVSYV
T1 sequence (P28223 whole entry): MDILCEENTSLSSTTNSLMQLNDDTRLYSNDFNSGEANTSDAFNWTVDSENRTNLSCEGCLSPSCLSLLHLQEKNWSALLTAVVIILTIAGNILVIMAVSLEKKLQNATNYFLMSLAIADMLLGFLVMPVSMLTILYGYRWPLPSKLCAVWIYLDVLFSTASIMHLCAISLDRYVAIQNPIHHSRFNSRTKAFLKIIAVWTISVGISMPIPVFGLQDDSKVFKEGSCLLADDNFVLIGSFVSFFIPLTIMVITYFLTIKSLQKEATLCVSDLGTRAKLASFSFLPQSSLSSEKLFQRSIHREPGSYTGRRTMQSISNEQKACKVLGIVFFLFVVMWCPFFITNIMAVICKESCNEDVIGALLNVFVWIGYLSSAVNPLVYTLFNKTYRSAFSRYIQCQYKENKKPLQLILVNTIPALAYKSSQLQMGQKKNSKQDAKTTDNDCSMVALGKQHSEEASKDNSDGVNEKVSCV
Chain of 5-hydroxytryptamine receptor 2B (Rattus norvegicus) (P30994 whole entry, looked up): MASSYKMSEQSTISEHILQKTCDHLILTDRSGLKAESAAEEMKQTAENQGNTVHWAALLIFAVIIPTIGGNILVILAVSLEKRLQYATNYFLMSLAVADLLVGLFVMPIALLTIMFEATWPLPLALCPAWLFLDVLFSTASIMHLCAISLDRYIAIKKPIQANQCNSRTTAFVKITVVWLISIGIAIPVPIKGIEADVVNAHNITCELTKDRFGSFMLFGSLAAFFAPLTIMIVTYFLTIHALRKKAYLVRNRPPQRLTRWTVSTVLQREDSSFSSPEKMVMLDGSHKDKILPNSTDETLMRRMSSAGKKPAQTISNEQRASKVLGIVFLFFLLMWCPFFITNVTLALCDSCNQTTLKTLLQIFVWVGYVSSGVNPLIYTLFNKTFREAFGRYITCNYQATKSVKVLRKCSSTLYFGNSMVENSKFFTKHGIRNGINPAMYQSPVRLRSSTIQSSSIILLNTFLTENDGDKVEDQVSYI

Row | SMILES | Ki [1] [µM] | Ki [2] [µM] | Ki [3] [µM] | EC50 [4] [µM] | EC50 [5] [µM] | Intrinsic activity [6] | Intrinsic activity [7] | EC50 [8] [µM] | Intrinsic activity [10] | also measured
1 | Cc1cccc2c1C(=O)NC1CCNCCN21 (configuration not stated) | 0.141 | 0.01 | 0.0029 | 0.061 | 0.002 | 1 | 1 | 0.07 | 0.44 | Intrinsic activity [9]: 0.2
2 | Cc1cccc2c1C(=O)NC1CNCCN21 (single isomer, unassigned; (+)) |  |  |  |  |  | 0 | 1 |  | 0 | Activity (Rattus norvegicus [11]): Dose-dependent effect
3 | Cc1ccc2c(c1)N1CCNCCC1NC2=O (stereo in doubt; (+)-3c) [listing 1 of 2 here] | 0.364 | 0.041 | 0.0065 | > 10 | 0.0066 |  |  | 0.952 |  | Activity (Rattus norvegicus [12]): 2.7%; Activity (Rattus norvegicus [13]): 18%; AUC at 8 h [14]: 9.24 µM·h; Activity (Rattus norvegicus [15]): 25%; Drug uptake (Brain): 108 nmol/kg; Activity (Rattus norvegicus [16]): 19%; concentration at 8 h [17]: 714 nM; Tmax [18]: 1.5 h
4 | O=C1NC2CCNCCN2c2ccccc21 (single isomer, unassigned) | 0.269 | 0.067 | 0.049 | 0.101 | 0.016 | 1 | 0.8 | 0.248 | 0.6 | 
5 | Cc1ccc2c(c1)N1CCNCCC1NC2=O (stereo in doubt; (-)-3c) [listing 1 of 2 here] | 0.454 | 0.051 | 0.06 |  | 0.092 |  |  | > 10 |  | 
6 | O=C1NC2CNCCCN2c2cccc(Cl)c21 (racemic) | 13.6 | 0.734 | 1.55 |  |  |  |  |  |  | 
7 | O=C1NC2CCNCCN2c2cccc(Cl)c21 (single isomer, unassigned) | 0.168 | 0.023 | 0.009 | 0.046 | 0.0018 | 0.8 | 1 | 0.13 | 0.5 | 
8 | O=C1NC2CNCCN2c2cccc(C(F)(F)F)c21 (single isomer, unassigned) | 0.184 | 0.013 | 0.153 | > 10 | 0.092 |  | 0.93 |  |  | 
9 | Cc1cccc2c1C(=O)NC1CNCCN21 (stereo in doubt; (-)-2a) [listing 1 of 2 here] | 4.48 | 0.206 | 2.08 |  | 0.989 |  |  |  |  | 
10 | O=C1NC2CNCCN2c2c(Cl)cccc21 (configuration not stated) | > 10 | > 10 | > 10 |  | > 10 |  | 0 |  |  | 
11 | Cc1ccc2c(c1)C(=O)NC1CNCCN21 (single isomer, unassigned) | 1.22 | 0.061 | 0.998 | > 10 | 0.133 | 0.34 | 1 | > 0.705 | 0 | 
12 | Cc1ccc2c(c1)N1CCNCC1NC2=O (single isomer, unassigned) | 0.6 | 0.28 | 0.479 | > 10 | 0.034 | 0.26 | 1 | > 1 | 0 | 
13 | O=C1NC2CNCCN2c2cccc(Cl)c21 (configuration not stated) | 0.334 | 0.018 | 0.223 | > 10 | 0.043 | 0 | 0.8 | > 10 | 0 | 
14 | O=C1NC2CNCCN2c2ccc(Cl)cc21 (single isomer, unassigned) | 0.397 | 0.072 | 0.757 |  | 0.11 |  | 0.97 |  |  | 
15 | Cc1ccc2c(c1)N1CCNCCC1NC2=O (stereo in doubt; (+)-3c) [listing 2 of 2 here] |  |  |  |  |  | 0.28 | 1.1 |  | 0 | 
16 | Cc1cccc2c1C(=O)NC1CNCCN21 (stereo in doubt; (-)-2a) [listing 2 of 2 here] |  |  |  |  |  |  | 0.9 |  |  | 
17 | Clc1cccc(N2CCNCC2)c1 |  |  |  |  |  | 0.3 | 1 |  | 0.4 | 
18 | O=C1NC2CNCCN2c2ccccc21 (single isomer, unassigned) | 1.98 | 0.137 | 1.94 |  | 0.137 |  | 0.96 |  |  | 
19 | Cc1ccc2c(c1)N1CCNCCC1NC2=O (stereo in doubt; (-)-3c) [listing 2 of 2 here] |  |  |  |  |  | 0.11 | 0.66 |  |  | 
20 | Cc1cccc2c1N1CCNCC1NC2=O (configuration not stated) | > 10 | 2.39 | 6.15 |  | 4.2 | 0 | 0.4 | > 10 |  | 
